Experimental data as given in ChEMBL document CHEMBL3098119, “Exploring naphthyl-carbohydrazides as inhibitors of influenza A viruses” (Eur J Med Chem, 2014).
Activity calls are given as the source filed them. No cut-off for these calls is given here.

Tests used:
Influenza A virus [1] = assay: Antiviral activity against Influenza A virus (A/udorn/307/1972 H3N2) infected in MDCK cells assessed as inhibition of viral replication at 8 uM after 24 to 48 hrs by hemagglutination assay; type: functional, organism-based
Procedure, shortened: (§1)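 MDCK cells infected with Ud virus at moi 0.001 PFU/cell. After 1 h adsorption, compound was added at 4 or 8 μM in medium containing 1% DMSO. Medium aliquots were taken at 24, 36 and 48 h and assayed for hemagglutinin (HA) titre. Infected cells without inhibitor served as the control.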

Influenza A virus [2] = assay: Antiviral activity against Influenza A virus (A/udorn/307/1972 H3N2) infected in MDCK cells assessed as inhibition of viral replication at 4 uM after 36 to 48 hrs by hemagglutination assay; type: functional, organism-based; procedure, shortened: as §1
Influenza A virus [3] = assay: Antiviral activity against Influenza A virus (A/udorn/307/1972 H3N2) infected in MDCK cells assessed as reduction in viral RNA titer at 8 uM after 24 to 48 hrs by RT-qPCR analysis; type: functional, organism-based
Procedure, shortened: (§2)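 Infection was the same: MDCK, Ud virus at moi 0.001 PFU/cell, 1 h adsorption, then compound at 4 or 8 μM in 1% DMSO medium. Supernatant was sampled at 24, 36 and 48 h. Neuraminidase-segment vRNA was reverse transcribed in duplicate (forward primer 1.25 μM, 12 h, 37 C), then amplified by probe qPCR in duplicate (primers 0.8 μM, probe 0.24 μM, 50 cycles). Results were normalized to the start of infection.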

Influenza A virus [4] = assay: Antiviral activity against Influenza A virus (A/udorn/307/1972 H3N2) infected in MDCK cells assessed as reduction in viral RNA titer at 4 uM after 36 to 48 hrs by RT-qPCR analysis; type: functional, organism-based; procedure, shortened: as §2
Influenza A virus [5] = assay: Antiviral activity against Influenza A virus (A/udorn/307/1972 H3N2) infected in MDCK cells assessed as inhibition of viral replication at 4 uM after 48 hrs by hemagglutination assay; type: functional, organism-based; procedure, shortened: as §1
Influenza A virus [6] = assay: Antiviral activity against Influenza A virus (A/udorn/307/1972 H3N2) infected in MDCK cells assessed as reduction in viral RNA titer at 4 uM after 48 hrs by RT-qPCR analysis; type: functional, organism-based; procedure, shortened: as §2
Influenza A virus [7] = assay: Antiviral activity against Influenza A virus (A/udorn/307/1972 H3N2) infected in MDCK cells assessed as reduction in viral RNA titer up to 6.5 hrs by RT-qPCR analysis; type: functional, organism-based
Influenza A virus [8] = assay: Antiviral activity against Influenza A virus (A/udorn/307/1972 H3N2) infected in MDCK cells assessed as reduction in viral RNA titer at 4 to 8 uM after 24 to 48 hrs by RT-qPCR analysis relative to control; type: functional; procedure, shortened: as §2
MDCK = assay: Cytotoxicity against MDCK cells infected with Influenza A virus (A/udorn/307/1972 H3N2) at 4 uM after 24 to 48 hrs by CellTiter-Glo cell viability assay; type: cell-based, Canis lupus familiaris; settings: dog
Procedure, shortened: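 CellTiter-Glo ATP luminescence was measured in MDCK cells infected with Ud virus at low multiplicity, with or without 4 μM compound. Cells were lysed at several times over the 48 h infection.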

Influenza A virus [9] = assay: Antiviral activity against Influenza A virus (A/udorn/307/1972 H3N2) infected in MDCK cells assessed as inhibition of viral replication at 4 to 8 uM after 24 to 48 hrs by hemagglutination assay; type: functional, organism-based; procedure, shortened: as §1
Influenza A virus [10] = assay: Antiviral activity against Influenza A virus (A/udorn/307/1972 H3N2) infected in MDCK cells assessed as inhibition of viral replication at 4 uM after 36 hrs by hemagglutination assay; type: functional, organism-based; procedure, shortened: as §1
Influenza A virus [11] = assay: Antiviral activity against Influenza A virus (A/udorn/307/1972 H3N2) infected in MDCK cells assessed as reduction in viral RNA titer at 4 uM after 36 hrs by RT-qPCR analysis; type: functional, organism-based; procedure, shortened: as §2
Influenza A virus [12] = assay: Antiviral activity against Influenza A virus (A/udorn/307/1972 H3N2) infected in MDCK cells assessed as inhibition of viral replication at 4 to 8 uM after 24 hrs by hemagglutination assay; type: functional, organism-based; procedure, shortened: as §1
Influenza A virus [13] = assay: Antiviral activity against Influenza A virus (A/udorn/307/1972 H3N2) infected in MDCK cells assessed as reduction in viral RNA titer at 4 to 8 uM after 24 hrs by RT-qPCR analysis; type: functional, organism-based; procedure, shortened: as §2

Row | Structure (SMILES) | inhibition (Influenza A virus [1]) | inhibition (Influenza A virus [2]) | inhibition (Influenza A virus [3]) | inhibition (Influenza A virus [4]) | other results
1 | O=C(N/N=C(/c1ccc2c(c1)CCCC2)C1CCCC1)c1cc2ccccc2cc1O | Active | Active | Active | Active | 
2 | O=C(N/N=C(\CCCCl)c1ccc2c(c1)CCCC2)c1cc2ccccc2cc1O | Active | inactive | Active | inactive | 
3 | CCC/C(=N\NC(=O)c1cc2ccccc2cc1O)c1ccc2c(c1)CCCC2 | Active |  | Active |  | inhibition (Influenza A virus [5]): inactive; inhibition (Influenza A virus [6]): inactive
4 | CN(C)CCC/C(=N\NC(=O)c1cc2ccccc2cc1O)c1ccc2c(c1)CCCC2 | Active | inactive | Active | inactive | 
5 | O=C(N/N=C(\c1ccccc1)c1ccc2c(c1)CCCC2)c1cc2ccccc2cc1O |  |  |  |  | inhibition (Influenza A virus [7]): Active; fold change (FC) (Influenza A virus [8]): 1000; Activity (MDCK): Non-toxic; inhibition (Influenza A virus [9]): Active
6 | O=C(N/N=C(/c1ccc2c(c1)CCCC2)C1CC1)c1cc2ccccc2cc1O | Active |  | Active |  | 
7 | O=C(N/N=C(/c1ccc2c(c1)CCCC2)C1CCCCC1)c1cc2ccccc2cc1O | Active | Active |  | Active | inhibition (Influenza A virus [10]): Active; inhibition (Influenza A virus [11]): Active
8 | CC/C(=N\NC(=O)c1cc2ccccc2cc1O)c1ccc2c(c1)CCCC2 | Active |  | Active |  | inhibition (Influenza A virus [12]): Active; inhibition (Influenza A virus [13]): Active
9 | CC(C)/C(=N\NC(=O)c1cc2ccccc2cc1O)c1ccc2c(c1)CCCC2 |  |  |  |  | inhibition (Influenza A virus [12]): Active; inhibition (Influenza A virus [13]): Active
